Assays:
COLO 205 = experiment: Growth inhibition of human COLO205 cells after 48 hrs by SRB assay; assay type: functional; conditions: COLO 205, 48 h
Method in brief: (§1)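 NCI 60-panel five-dose assay at 0.01, 0.1, 1, 10 and 100 μM. Cells in RPMI 1640 with 5% FBS and 2 mM L-glutamine, preincubated 24 h, with time-zero plates TCA-fixed. Drug exposure 48 h at 37 °C. Read by SRB staining at 515 nm. GI50 is the concentration where [(Ti−Tz)/(C−Tz)]×100 = 50, taken from log concentration versus % growth curves.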

MDA-MB-468 = experiment: Cytotoxicity against human MDA-MB-468 cells after 48 hrs by SRB assay; assay type: cell-based; conditions: mda-mb-468, 48 h
Method in brief: (§2)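 NCI-60 five-dose screen in RPMI 1640 with 5% FBS and 2 mM L-glutamine; 5000–40,000 cells/well, 24 h pre-incubation. DMSO stocks diluted to 0.01, 0.1, 1, 10 and 100 μM final; 48 h at 37 °C, 5% CO2. Fixed with TCA (10% final adherent, 16% suspension), stained with 0.4% SRB, A515. GI50, TGI and LC50 taken from time-zero, control and test absorbances.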

HCC 2998 = experiment: Growth inhibition of human HCC2998 cells after 48 hrs by SRB assay; assay type: functional; conditions: HCC 2998, 48 h; method in brief: as §1
PC-3 [1] = experiment: Cytotoxicity against human PC3 cells after 48 hrs by SRB assay; assay type: cell-based; conditions: pc-3, 48 h; method in brief: as §2
MDA-MB-435 = experiment: Growth inhibition of human MDA-MB-435 cells after 48 hrs by SRB assay; assay type: functional; conditions: MDA-MB-435, 48 h; method in brief: as §1
NCI-H226 = experiment: Cytotoxicity against human NCI-H226 cells after 48 hrs by SRB assay; assay type: cell-based; conditions: nci-h226, 48 h; method in brief: as §2
SF-268 [2] = experiment: Growth inhibition of human SF268 cells after 48 hrs by SRB assay; assay type: functional; conditions: SF-268, 48 h; method in brief: as §1
786-0 = experiment: Cytotoxicity against human 786-0 cells after 48 hrs by SRB assay; assay type: cell-based; conditions: 786-0, 48 h; method in brief: as §2
SK-OV-3 = experiment: Cytotoxicity against human SKOV3 cells after 48 hrs by SRB assay; assay type: cell-based; conditions: sk-ov-3, 48 h; method in brief: as §2
K562 = experiment: Growth inhibition of human K562 cells after 48 hrs by SRB assay; assay type: functional; conditions: K562, 48 h; method in brief: as §1
NCI-H460 = experiment: Cytotoxicity against human NCI-H460 cells after 48 hrs by SRB assay; assay type: cell-based; conditions: nci-h460, 48 h; method in brief: as §2
CAKI-1 = experiment: Cytotoxicity against human Caki1 cells after 48 hrs by SRB assay; assay type: cell-based; conditions: caki-1, 48 h; method in brief: as §2
NCI-H522 = experiment: Cytotoxicity against human NCI-H522 cells after 48 hrs by SRB assay; assay type: cell-based; conditions: nci-h522, 48 h; method in brief: as §2
SR = experiment: Growth inhibition of human SR cells after 48 hrs by SRB assay; assay type: functional
Method in brief: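 Leukemia suspension line in the NCI-60 screen, grown in RPMI 1640 with 5% FBS and 2 mM L-glutamine and preincubated for 24 h. Exposure was either a single 10^-5 M dose or five doses from 0.01 to 100 μM, for 48 h at 37 °C. Settled cells were fixed with 80% TCA (16% final), stained with SRB, and read at 515 nm. GI50 was derived from % growth against time-zero and untreated controls.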

SF-268 [3] = experiment: Cytotoxicity against human SF268 cells after 48 hrs by SRB assay; assay type: cell-based; conditions: sf-268, 48 h; method in brief: as §2
SF-295 = experiment: Growth inhibition of human SF295 cells after 48 hrs by SRB assay; assay type: functional; conditions: SF-295, 48 h; method in brief: as §1
SN12C = experiment: Growth inhibition of human SN12C cells after 48 hrs by SRB assay; assay type: functional
Method in brief: (§3)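 NCI-60 panel cells grown in RPMI 1640 with 5% FBS and 2 mM L-glutamine, then seeded at 5000–40,000 cells/well by doubling time and preincubated for 24 h. Compound in DMSO was tested either at 10^-5 M alone or at 0.01–100 μM in five doses, for 48 h at 37 °C. Cells were fixed with cold TCA (10% final), stained with SRB, and read at 515 nm. GI50 was taken from % growth relative to time-zero and control wells.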

PC-3 [4] = experiment: Growth inhibition of human PC3 cells after 48 hrs by SRB assay; assay type: functional; conditions: PC-3, 48 h; method in brief: as §1
SW-620 = experiment: Growth inhibition of human SW620 cells after 48 hrs by SRB assay; assay type: functional; conditions: SW-620, 48 h; method in brief: as §3
BT-549 = experiment: Cytotoxicity against human BT549 cells after 48 hrs by SRB assay; assay type: cell-based; conditions: bt-549, 48 h; method in brief: as §2
HCT-15 [5] = experiment: Cytotoxicity against human HCT15 cells after 48 hrs by SRB assay; assay type: cell-based; conditions: hct-15, 48 h; method in brief: as §2
LOX IMVI = experiment: Growth inhibition of human LOXIMVI cells after 48 hrs by SRB assay; assay type: functional; method in brief: as §1
ACHN = experiment: Growth inhibition of human ACHN cells after 48 hrs by SRB assay; assay type: functional; method in brief: as §1
SK-MEL-28 = experiment: Cytotoxicity against human SK-MEL-28 cells after 48 hrs by SRB assay; assay type: cell-based; conditions: sk-mel-28, 48 h; method in brief: as §2
UO-31 = experiment: Growth inhibition of human UO31 cells after 48 hrs by SRB assay; assay type: functional; conditions: UO-31, 48 h; method in brief: as §3
UACC-62 = experiment: Cytotoxicity against human UACC62 cells after 48 hrs by SRB assay; assay type: cell-based; conditions: uacc-62, 48 h
Method in brief: (§4)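 NCI-60 five-dose screen. Cells grown in RPMI 1640 with 5% FBS and 2 mM L-glutamine and pre-incubated 24 h; a time-zero plate is TCA-fixed. Drug added at 0.01, 0.1, 1, 10 and 100 µM (DMSO stock) for 48 h at 37 °C, 5% CO2. Fixed with cold TCA (10% final for adherent, 16% for suspension cells), stained with 0.4% SRB, A515. GI50, TGI and LC50 taken from dose-response curves.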

HCT-15 [6] = experiment: Growth inhibition of human HCT15 cells after 48 hrs by SRB assay; assay type: functional; conditions: HCT-15, 48 h; method in brief: as §1
SNB-19 = experiment: Cytotoxicity against human SNB19 cells after 48 hrs by SRB assay; assay type: cell-based; conditions: snb-19, 48 h; method in brief: as §4
A549 = experiment: Growth inhibition of human A549 cells after 48 hrs by SRB assay; assay type: functional; conditions: A549, 48 h; method in brief: as §1
M14 = experiment: Cytotoxicity against human M14 cells after 48 hrs by SRB assay; assay type: cell-based; conditions: m14, 48 h; method in brief: as §2
KM12 = experiment: Growth inhibition of human KM12 cells after 48 hrs by SRB assay; assay type: functional; conditions: KM12, 48 h; method in brief: as §1
[7] = Cytotoxicity against human […] cells after 48 hrs by SRB assay; assay type: cell-based; method in brief: as §2

Structure (SMILES): O=c1c2ccccc2nc(-c2ccco2)n1/N=C/c1ccccc1Cl
- GI50 (COLO 205): 4.96 µM
- TGI (COLO 205): 34.1 µM
- LC50 (MDA-MB-468): > 100 µM
- GI50 (HCC 2998): 5.68 µM
- TGI (HCC 2998): > 100 µM
- LC50 (PC-3 [1]): > 100 µM
- GI50 (MDA-MB-435): 8.23 µM
- TGI (MDA-MB-435): 17 µM
- LC50 (NCI-H226): > 100 µM
- GI50 (SF-268 [2]): 6.84 µM
- TGI (SF-268 [2]): > 100 µM
- LC50 (786-0): > 100 µM
- LC50 (SK-OV-3): > 100 µM
- GI50 (K562): > 100 µM
- TGI (K562): > 100 µM
- LC50 (NCI-H460): > 100 µM
- LC50 (CAKI-1): > 100 µM
- LC50 (NCI-H522): 82.9 µM
- GI50 (SR): > 100 µM
- TGI (SR): > 100 µM
- LC50 (SF-268 [3]): > 100 µM
- GI50 (SF-295): 3.26 µM
- TGI (SF-295): > 100 µM
- GI50 (SN12C): 4.89 µM
- TGI (SN12C): > 100 µM
- GI50 (PC-3 [4]): 8.23 µM
- TGI (PC-3 [4]): > 100 µM
- GI50 (SW-620): 4.68 µM
- TGI (SW-620): 12.7 µM
- LC50 (BT-549): 72.4 µM
- LC50 (HCT-15 [5]): > 100 µM
- GI50 (LOX IMVI): 4.54 µM
- TGI (LOX IMVI): > 100 µM
- GI50 (ACHN): 3.12 µM
- TGI (ACHN): > 100 µM
- LC50 (SK-MEL-28): > 100 µM
- GI50 (UO-31): 6.12 µM
- TGI (UO-31): > 100 µM
- LC50 (UACC-62): > 100 µM
- GI50 (HCT-15 [6]): 5.73 µM
- TGI (HCT-15 [6]): > 100 µM
- LC50 (SNB-19): > 100 µM
- GI50 (A549): 4.78 µM
- TGI (A549): > 100 µM
- LC50 (M14): > 100 µM
- GI50 (KM12): 3.65 µM
- TGI (KM12): 25.4 µM
- LC50 [7]: > 100 µM

— ChEMBL document CHEMBL1781959, “Synthesis and in vitro antitumor activity of substituted quinazoline and quinoxaline derivatives: search for anticancer agent” (Eur J Med Chem, 2011)
